Legend:
[1] = biological target: GABA-A receptor; anion channel; assay: Displacement of [3H]flunitrazepam (FNZ) from GABA-A benzodiazepine receptor in rat forebrain
[2] = biological target: GABA-A receptor; anion channel (Rattus norvegicus) (UniProt O09028+P15431+P18506+P18508+P19969+P20236+P23574+P23576+P28471+P28473+P30191+P62813+P63079+P63138+Q91ZM7+Q9ES14); assay: GABA ratio measured by the IC50 in the absence of GABA compared to the IC50 in the presence of GABA in rats.
How it was run: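 Modified [3H]flunitrazepam binding in rat forebrain, with IC50 measured with and without GABA. Ratio = IC50 without GABA divided by IC50 with GABA.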

[3] = tested on: Rattus norvegicus; assay: Anxiolytic response at 30 mg/Kg measured by antagonism of pentylenetetrazole discriminative stimuli in rats.; format: functional
[4] = tested on: Rattus norvegicus; assay: Compound tested for its effect on Nonconflict(VI) operant responding of rats at a dose of 3.0 mg/kg administered perorally.; format: functional; conditions: route oral
How it was run: (§1)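 Cook-Davidson conflict procedure in rats given oral doses. Rats lever-press for milk reward with shock (conflict, FR) and without shock (nonconflict, VI). Value is % change in response rate, with significance set at P < 0.05. The minimally effective oral dose is taken as the dose raising conflict responding or lowering VI responding.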

[5] = tested on: Rattus norvegicus; assay: Minimal effective oral dose to cause ethanol interaction in rats.; format: functional
How it was run: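 Rotorod test of ethanol interaction in male Wistar (Crl:(WI)BR) rats, 130–160 g. Vehicle or test compound (0, 1, 3, 10 mg/kg) given orally 30 min before ethanol. Graded ethanol doses given ip 30 min before rotorod testing. Ethanol ED50 reported with confidence limits, P < 0.05.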

[6] = species: Rattus norvegicus; assay: Anxiolytic response measured by antagonism of pentylenetetrazole discriminative stimuli in rats.; format: functional
How it was run: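 Rats trained to discriminate a subconvulsant dose of pentylenetetrazole (PTZ) from vehicle. Test compound given 30 min before the PTZ dose. Antagonism of the PTZ stimulus is scored as the anxiolytic response. ED50 values by probit analysis, with 95% confidence limits.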

[7] = tested on: Rattus norvegicus; assay: Minimal effective oral dose to cause VI response decrement in rats.; format: functional; how it was run: as §1
[8] = tested on: Rattus norvegicus; assay: Minimal effective oral dose to cause increase in conflict response in rats after po administration.; format: functional; how it was run: as §1
[9] = tested on: Rattus norvegicus; assay: Compound tested for its effect on Nonconflict(VI) operant responding of rats at a dose of 30.0 mg/kg administered perorally.; format: functional; conditions: route oral; how it was run: as §1
[10] = tested on: Rattus norvegicus; assay: Compound tested for its effect on conflict(FR) operant responding of rats at a dose of 3.0 mg/kg administered perorally.; format: functional; conditions: route oral; how it was run: as §1
[11] = tested on: Rattus norvegicus; assay: Compound tested for its effect on Nonconflict(VI) operant responding of rats at a dose of 10.0 mg/kg administered perorally.; format: functional; conditions: route oral; how it was run: as §1
[12] = tested on: Rattus norvegicus; assay: Compound tested for its effect on conflict(FR) operant responding of rats at a dose of 10.0 mg/kg administered perorally.; format: functional; conditions: route oral; how it was run: as §1
[13] = tested on: Rattus norvegicus; assay: Compound tested for its effect on conflict(FR) operant responding of rats at a dose of 30.0 mg/kg administered perorally.; format: functional; conditions: route oral; how it was run: as §1
[14] = tested on: Rattus norvegicus; assay: Compound tested for its effect on Nonconflict (VI) operant responding of rats at a dose of 3.0 mg/Kg administered perorally.; format: functional; how it was run: as §1
[15] = tested on: Rattus norvegicus; assay: Compound tested for its effect on Nonconflict (VI) operant responding of rats at a dose of 10.0 mg/Kg administered perorally.; format: functional; how it was run: as §1
[16] = tested on: Rattus norvegicus; assay: Compound tested for its effect on conflict (FR) operant responding of rats at a dose of 10.0 mg/Kg administered perorally.; format: functional; how it was run: as §1
[17] = tested on: Rattus norvegicus; assay: Compound tested for its effect on conflict (FR) operant responding of rats at a dose of 3.0 mg/Kg administered perorally.; format: functional; how it was run: as §1
[18] = tested on: Rattus norvegicus; assay: Compound tested for its effect on Nonconflict (VI) operant responding of rats at a dose of 30.0 mg/Kg administered perorally.; format: functional; how it was run: as §1
[19] = tested on: Rattus norvegicus; assay: Compound tested for its effect on conflict (FR) operant responding of rats at a dose of 30.0 mg/Kg administered perorally.; format: functional; how it was run: as §1
[20] = tested on: Rattus norvegicus; assay: Compound tested for its effect on conflict (FR) operant responding of rats at a dose of 30.0 mg/Kg administered perorally; format: functional; how it was run: as §1
[21] = tested on: Rattus norvegicus; assay: Compound tested for its effect on conflict(FR) operant responding of rats at a dose of 1.0 mg/kg administered perorally.; format: functional; conditions: route oral; how it was run: as §1
[22] = tested on: Rattus norvegicus; assay: Compound tested for its effect on Nonconflict(VI) operant responding of rats at a dose of 1.0 mg/kg administered perorally.; format: functional; conditions: route oral; how it was run: as §1
[23] = tested on: Rattus norvegicus; assay: Anxiolytic response at 10 mg/Kg measured by antagonism of pentylenetetrazole discriminative stimuli in rats.; format: functional

Row | Compound | IC50 [1] [nM] | GABA ratio [2] | ED50 [6] [mg/kg] | MED [8] [mg/kg] | further results
1 | NC(=O)N1CCc2nc(O)n3nc(-c4ccccc4F)nc3c2C1 | 67 | 0.74 |  |  | 
2 | Oc1nc2c(c3nc(-c4cccc(F)c4)nn13)CN(Cc1ccccc1)CC2 | 2.4 | 1.6 |  |  | 
3 | CCOC(=O)N1CCc2nc(O)n3nc(-c4ccccc4F)nc3c2C1 | 12.1 | 1.1 |  |  | 
4 | Oc1nc2c(c3nc(-c4ccccc4F)nn13)CN(Cc1ccncc1)CC2 | 1.89 | 1.14 |  |  | 
5 | O=C(Nc1ccccc1)N1CCc2nc(O)n3nc(-c4ccccc4F)nc3c2C1 | 67 |  |  |  | 
6 | COC(=O)CN1CCc2nc(O)n3nc(-c4ccccc4F)nc3c2C1 | 27 | 1.06 |  |  | inhibition in vivo at 30 mg/kg [3]: 12%
7 | CN1C(=O)CN=C(c2ccccc2)c2cc(Cl)ccc21 [DIAZEPAM] |  |  | 1.23 | 10 | Change in response rate [4]: 4%; MED [5]: 5 mg/kg; MED [7]: 10 mg/kg; Change in response rate [9]: -2%; Change in response rate [10]: 159%; Change in response rate [11]: 30%; Change in response rate [12]: 425%; Change in response rate [13]: 257%
8 | Oc1nc2c(c3nc(-c4ccccc4F)nn13)CCCCC2 | 7.2 |  | 4.4 | 10 | Change in response rate [14]: 11%; MED [7]: 10 mg/kg; Change in response rate [15]: 53%; Change in response rate [16]: 232%; Change in response rate [17]: 79%; Change in response rate [18]: 49%; Change in response rate [19]: 236%
9 | Oc1nc2c(c3nc(-c4ccccc4F)nn13)CCC2 | 4.7 |  |  |  | 
10 | Oc1nc2c(c3nc(-c4ccc(F)cc4)nn13)CN(Cc1ccccc1)CC2 | 5.35 | 1.7 | 2.55 | 30 | MED [7]: 30 mg/kg; Change in response rate [9]: -38%; Change in response rate [11]: -17%; Change in response rate [12]: 30%; Change in response rate [13]: 372%
11 | O=C1C2C=Nc3ccccc3C2=NN1c1ccc(Cl)cc1 (centres undefined) [CGS-9896] |  |  | 2.3 | 10 | MED [5]: 30 mg/kg
12 | Oc1nc2ccc(Cl)cc2c2nc(-c3ccccc3F)nn12 | 0.5 | 0.79 |  |  | 
13 | Oc1nc2c(c3nc(-c4ccccc4F)nn13)CCCC2 | 1.7 |  | 2.4 | 30 | Change in response rate [18]: 1%; Change in response rate [20]: 132%
14 | Oc1nc2c(c3nc(-c4ccccc4F)nn13)CN(Cc1ccccc1)CC2 | 0.44 | 1.06 | 0.66 | 10 | Change in response rate [4]: -13%; MED [7]: 30 mg/kg; Change in response rate [9]: -52%; Change in response rate [10]: 173%; Change in response rate [21]: 19%; Change in response rate [11]: -44%; Change in response rate [22]: 0%; Change in response rate [12]: 206%; Change in response rate [13]: 282%
15 | Oc1nc2c(c3nc(-c4ccccc4F)nn13)CNCC2 | 442 |  |  |  | 
16 | Oc1nc2c(c3nc(-c4ccccc4F)nn13)CN(Cc1ccccn1)CC2 | 0.64 | 1.65 |  |  | inhibition in vivo at 10 mg/kg [23]: 50%

From ChEMBL document CHEMBL1125833, “Anxiolytic properties of certain annelated [1,2,4]triazolo[1,5-c]pyrimidin-5(6H)-ones” (J Med Chem, 1991)
